High-throughput results (PubChem)
cytoskel mod = modifiers of F-actin cytoskeleton organization, primary screen, imaging, HUVEC, phalloidin staining, high-content imaging; inhibition, % at 2 µM; HUVEC TNFa F-actin phalloidin imaging; 0.18% of 91,000 active; AID 836, 2007;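 active = inhibition above the batch mean plus 3 SD and confirmed as a hit by visual image inspection, cut at about 30% in these data, passing the limit was not always enough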
PTK2B oligo ant = antagonists of Pyk2 self-association, primary screen, Q293 cells, FERM NanoBiT luminescence, HTS. z-score (the deposit names both 25 µM and 10 µM). 0.83% of 99,000 active. Protein-tyrosine kinase 2-beta (Homo sapiens), Q14289. stronger effect = lower value;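 active = Z-score of -3 or lower, scaled per plate to the spread of control and sample wells; inactive = z-score above -3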;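 also: negative z-score means lost luminescence so less FERM oligomerization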
H69AR inhibit = proliferation blockers of H69AR lung cancer cells, primary screen, cell-based, human, 86K library | H69AR lung tumor viability, ATP luminescence, 72 h; stronger effect = lower value | viability, % at 10 µM | 6% of 85,000 active | AID 598, 2007;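 active = viability at or below 40%; inactive = viability above 40%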;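 also: multidrug resistant small cell line overexpressing MRP-1 efflux transporter; 100% = mean luminescence of untreated control wells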
HUVEC inhibit = inhibitors of HUVEC proliferation, primary screen, cell-based, 384-well; CellTiter-Glo luminescence, 72 h; stronger effect = lower value; 1.1% of 86,000 active; viability, % at 10 µM (by protocol);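 active = viability at or below 30%; inactive = viability above 30%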;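 also: 100% = median luminescence of DMSO-only cell control wells on each plate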
Fibroblast inh = antiproliferative effect on LL 47 fibroblasts – human, LL 47 cells, CellTiter-Glo luminescence, primary screen; LL 47 human lung fibroblast viability, ATP luminescence; stronger effect = lower value; viability, % at 10 µM; 1.1% of 85,000 active; AID 719, 2007;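 active = viability at or below 50% in the single dose screen; inactive = viability above 50%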;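 also: compound exposure lasted 72 h before the ATP readout; 100% = median luminescence of untreated cell-only wells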
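Times – overnight cell rest, 72 h compound treatment at 37 °C · Test system – human lung fibroblast line LL 47, low passage · Amount – 1,150 cells in each well · Controls – cell-only wells, no compound · Doses – 0.1% DMSO in all compound wells · Measured by – CellTiter-Glo luminescence · Buffer or medium – IMEM plus 15% FBS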
Jurkat tox 60K = cytotoxicity toward Jurkat T cells, primary screen, cytotoxicity control, cell-based, Jurkat E6.1, 60K MLSMR library. inhibition, % at 4 µM. AID 463, 2006. 1.2% of 56,000 active. Jurkat E6.1 viability, ATP luminescence, 48 h;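 active = inhibition above the mean inhibition of all tested compounds plus 3 SD, cut at about 28% in these data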
* hit, by the source's call; . = no result shown. Hits are enriched below; roughly 6% of the tested compounds scored in any of these assays.

SMILES	cytoskel mod	PTK2B oligo ant	H69AR inhibit	HUVEC inhibit	Fibroblast inh	Jurkat tox 60K
CCOc1cc(S(=O)(=O)N2CC=C(c3ccc(F)cc3)CC2)c(OCC)cc1-n1cnnn1	-8	1.8	12*	63	48*	-8
Nc1cc(CN2C(=O)c3ccccc3C2=O)cc(Cl)c1O	6	-0.8	34*	95	101	2
Nc1c(C(=O)NCCN2CCOCC2)c2nc3ccccc3nc2n1-c1ccccc1	-14	1.1	36*	96	98	-1
O=C1CNC(=O)/C1=C\N1CCN(C(c2ccccc2)c2ccccc2)CC1	10	-0.6	77	88	96	-1
CCOC(=O)CSC1=C(C#N)C(=O)NC(c2ccc(OC)cc2)S1 (centres undefined)	6	-0.27	2.2*	79	111	.
CCCCC(=O)Nc1sc2c(c1C(=O)OCC)CCC(C=O)=C2Cl	-20	-3*	.	.	.	.
CCN(CC)C(=O)Cn1cnc2sc(C(=O)Nc3cc(OC)c(OC)c(OC)c3)c(C)c2c1=O	8	0.27	88	82	103	.
c1ccc(-c2nc(NCCCn3ccnc3)c3oc4ccccc4c3n2)cc1	-4	-1.9	18*	54	88	.
O=c1oc(-c2ccccc2F)nc2c1cnn2-c1ccccc1	10	-1.1	54	5.9*	82	.
C=CCc1c(C)c(C#N)c2nc3ccccc3n2c1N1CCN(C)CC1	.	.	46	101	96	.
COc1cc(C2=NOC(C(=O)NCc3ccco3)C2)cc(OC)c1OC (centres undefined)	-14	0.11	25*	59	62	73*
CC(C)CCNC(=O)C(c1ccncc1)N(Cc1cccs1)C(=O)Cn1nnc(-c2ccc(F)cc2)n1 (centres undefined)	-13	0.57	40*	88	75	.
Cc1ccc(C(=O)CSc2nsc(C)c2C#N)cc1	74*	-1.1	.	.	.	.
CC(=O)Oc1ccc(N(C(C)=O)S(=O)(=O)c2cccs2)c2ccccc12	-8	-0.34	1.4*	4.0*	112	.
O=C(Nc1ccc(S(=O)(=O)C(F)F)cc1)c1cccc(S(=O)(=O)N2CCOCC2)c1	34	-0.81	47	86	97	20
COc1ccc(C2C(C(C)=O)=C(O)C(=O)N2CCc2ccccc2)c(OC)c1 (centres undefined)	8	0.91	93	99	97	-1
Cc1ccc(S(=O)(=O)NCc2ccncc2)cc1	23	1.4	106	104	99	76*
CC(C)c1nc2oc3c(NCC4CCCO4)ncnc3c2c2c1COC(C)(C)C2 (centres undefined)	17	-0.94	36*	87	99	-3
Cc1ccc(/C=N/n2c(C)n[nH]c2=S)o1	9	1.6	.	.	.	.
CCN1CCN(C(=O)Nc2ccccc2OC)CC1	6	0.28	84	77	91	.
C(=C\c1ccccc1)/CN1CCN(C(c2ccccc2)c2ccccc2)CC1	.	.	23*	89	96	.
Cc1ccc(NC(=O)Cn2c(=O)n(CCCC(=O)NCc3ccco3)c(=O)c3ccccc32)cc1	-1	-3.1*	40	39	75	-3
N=C1C(c2nc3ccccc3[nH]2)=C(O)CN1c1ccc(CC(=O)O)cc1	1	0.8	79	89	103	.
O=C(Nc1ccc2nc(-c3ccco3)[nH]c2c1)c1cccs1	8	-0.53	40*	94	91	7
Cc1cc(N)n2ncc(-c3cccc(Br)c3)c2n1	-34	-1.4	26*	46	66	1
SMILES	cytoskel mod	PTK2B oligo ant	H69AR inhibit	HUVEC inhibit	Fibroblast inh	Jurkat tox 60K
COc1ccc(C(=O)Oc2c(CN3CCOCC3)cc(Cl)c3cccnc23)cc1	-28	-0.23	2.4*	82	47*	16
CC(C)(C)c1ccccc1OCCCCCNCCO	.	-0.72	11*	91	79	4
O=C(NC1CCCCC1)N1CCCC(c2nc(-c3ccc(S(=O)(=O)N4CCCC4)cc3)no2)C1 (centres undefined)	12	-1.9	35*	88	88	-1
O=C(Nc1cccc2nsnc12)c1ccc(-c2cccc(Cl)c2)o1	-30	-1.2	.	.	.	.
Cc1ccccc1NC(=O)CSc1nc(N)c(C#N)c(-c2cccs2)c1C#N	-4	-3.7*	27*	59	55	0
CCOC(=O)c1ccc2ncc(C(=O)OCC)c(NCc3ccco3)c2c1	42	0.46	36*	65	105	-3
c1ccc(-c2nnc(Cn3c4ccccc4c4nc5ccccc5nc43)o2)cc1	-1	0.25	11*	47	91	-2
CCOC(=O)c1cnc2c(C)cccc2c1NCc1ccco1	-4	-0.19	75	77	99	.
C=CCn1c(COc2ccc3c(c2)CCCC3)nnc1SCC(=O)Nc1cccc(SC)c1	3	-0.42	.	.	.	.
Cc1cccc(Nc2nc(N3CCCCC3)nc(N3CCCCC3)n2)c1	6	-0.62	94	93	95	.
O=c1cc(Nc2ccc3c(c2)OCCO3)[nH]c(=O)n1C1CCCCC1	-3	-2.9	18*	57	64	59*
CCCCn1c(CN2CCN(c3cccc(Cl)c3)CC2)nc2c1c(=O)[nH]c(=O)n2C	-4	-0.11	19*	51	49*	80*
Cc1oc(-c2ccccc2)cc1C(=O)Nc1cccc2ccccc12	-28	0.93	34*	98	100	.
Cc1cc2n(n1)SC(Nc1cc(Cl)ccc1Cl)N2 (centres undefined)	-10	0.48	90	88	88	.
O=C(Nc1cccc(Cl)c1)N1CCN(C/C=C/c2ccccc2)CC1	.	-0.1	84	64	89	-1
CCOC(=O)c1[nH]c(COC(=O)C2CC(=O)N(Cc3ccccc3)C2)c(C(=O)OCC)c1C (centres undefined)	-1	0.1	97	101	95	-1
Cc1cccc(N2CCN(C(=O)C(Cc3ccccc3)n3cccc3)CC2)c1C (centres undefined)	-10	.	23*	94	93	.
CCn1c(CNC(=O)c2cccs2)n[nH]c1=S	.	0.91	.	.	.	.
COc1cc(C(=O)Nc2ccc(NC(=O)C(C)C)nc2)cc(OC)c1OC	.	-0.65	87	91	111	1
Cc1ccc(C)c(CN2C(=O)C(C)Oc3ccc(C)cc32)c1 (centres undefined)	5	-0.85	.	.	.	-4
CC(C)CNC(=O)c1c(N)n(/N=C/c2cccnc2)c2nc3ccccc3nc12	.	.	46	67	100	.
CN1C=CC2=C(C#N)C(N)C(C#N)(C#N)[C@H](c3ccccc3)[C@H]2C1 (some centres undefined)	-2	0.78	77	92	99	.
CCN1CCN(c2nc(-c3ccccn3)nc3ccccc23)CC1	-6	0.74	62	90	87	.
Cc1ccc(S(=O)(=O)N(c2nc(NC(C)C)nc(NC(C)C)n2)n2cnnc2)cc1	.	0.66	.	.	.	.
